These results are taken from PubChem BioAssay.

Assay [1] in a line: Her2 expression decrease, cell viability multiplex – SKBR3 breast tumor cells, AlphaScreen, ATP viability, primary screen (AID 461;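 active = Her2 level under about 52% in both replicate screens, with viability over 70% of control, limit read from the data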;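 as to Her2 level: lower value means less Her2 protein in the cells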;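 as to viability: percent of carrier control wells set as 100% viability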). The note with it: SKBR3 Her2 protein level, 18-24 h, measured here: SKBR3 viability, ATP luminescence, at 10 µM.
The target of assay [2] is Receptor tyrosine-protein kinase erbB-2 (Homo sapiens) (UniProt P04626). The description is as above. To be noted: 18-24 h, at 10 µM, stronger effect = lower value.
Receptor tyrosine-protein kinase erbB-2 (Homo sapiens), sequence (P04626 whole entry, looked up): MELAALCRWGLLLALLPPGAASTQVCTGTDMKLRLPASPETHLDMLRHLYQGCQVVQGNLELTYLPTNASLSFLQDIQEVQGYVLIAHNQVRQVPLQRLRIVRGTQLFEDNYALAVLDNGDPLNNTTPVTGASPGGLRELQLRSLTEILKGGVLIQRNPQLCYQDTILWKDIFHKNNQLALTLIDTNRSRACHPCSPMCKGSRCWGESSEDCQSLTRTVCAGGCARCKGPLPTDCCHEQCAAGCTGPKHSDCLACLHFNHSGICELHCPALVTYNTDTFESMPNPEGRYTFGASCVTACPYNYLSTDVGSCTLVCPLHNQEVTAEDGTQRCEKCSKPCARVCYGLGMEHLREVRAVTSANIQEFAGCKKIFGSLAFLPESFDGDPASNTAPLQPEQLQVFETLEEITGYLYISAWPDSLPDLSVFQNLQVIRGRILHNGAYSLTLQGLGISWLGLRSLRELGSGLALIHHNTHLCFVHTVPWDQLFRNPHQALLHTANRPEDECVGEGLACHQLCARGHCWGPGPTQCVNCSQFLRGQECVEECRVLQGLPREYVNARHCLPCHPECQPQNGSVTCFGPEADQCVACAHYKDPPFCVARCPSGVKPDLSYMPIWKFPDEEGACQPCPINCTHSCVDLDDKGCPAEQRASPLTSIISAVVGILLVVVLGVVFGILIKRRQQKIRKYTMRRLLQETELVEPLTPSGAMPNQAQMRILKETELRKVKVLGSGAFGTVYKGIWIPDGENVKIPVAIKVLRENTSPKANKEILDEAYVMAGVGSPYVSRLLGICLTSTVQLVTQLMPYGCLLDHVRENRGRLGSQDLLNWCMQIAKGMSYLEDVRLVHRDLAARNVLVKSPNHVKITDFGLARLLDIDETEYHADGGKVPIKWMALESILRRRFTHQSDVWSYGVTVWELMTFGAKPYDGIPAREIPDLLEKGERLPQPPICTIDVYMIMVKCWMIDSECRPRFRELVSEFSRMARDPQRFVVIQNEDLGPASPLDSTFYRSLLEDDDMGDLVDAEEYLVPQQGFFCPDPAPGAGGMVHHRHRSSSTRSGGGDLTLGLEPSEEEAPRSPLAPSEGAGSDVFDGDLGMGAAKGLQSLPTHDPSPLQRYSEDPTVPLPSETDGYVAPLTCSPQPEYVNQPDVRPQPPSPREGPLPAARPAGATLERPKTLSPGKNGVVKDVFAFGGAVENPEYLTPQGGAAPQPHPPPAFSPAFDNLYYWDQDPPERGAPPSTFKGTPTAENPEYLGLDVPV
A short description of assay [3]: reduced viability of SK-BR-3 breast cancer cells – cell-based, 24 h, human, pilot screen (AID 572).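 Also: compound exposure lasted between 18 and 24 h rather than exactly 24 h; 100% = carrier-treated control wells.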 The note with it: SK-BR-3 viability, CellTiter-Glo luminescence, at 10 µM, stronger effect = lower value. In general terms: ATP-based viability assays read luminescence as a measure of living cells.
Assay [4] is described as follows: HUVEC growth inhibition – cell-based, human, primary screen (AID 575;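 active = viability at or below 30% in both replicate assays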;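 also: 100% = median of untreated cell wells with 0.1% DMSO on each plate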). The note with it: HUVEC proliferation, CellTiter-Glo luminescence, 72 h; at 10 µM; stronger effect = lower value. The method, boiled down: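 Assay system: Primary human umbilical vein endothelial cells | Quantity: 1250 cells per well | Medium: Supplemented EBM, 2% fetal bovine serum | Detection: CellTiter-Glo luminescence measuring cellular ATP | Read-out: % viability vs DMSO wells | Plate: Collagen-coated 384-well format | Times: 72 h exposure, 37 °C, 5% CO2, 30 min RT equilibration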

Assay [5] in a line: H69AR cell proliferation blockers – human, duplicate replicates, primary screen (AID 580;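 active = viability at or under a set limit in both replicates, limit being median viability minus 3 SD, cut at about 48% in these data, passing the limit was not always enough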;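 also: 100% = mean luminescence of untreated wells and 0% = no signal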). The note with it: H69AR lung tumor cells viability, ATP luminescence, 72 h; at 10 µM; stronger effect = lower value.
The nature of assay [6]: MRP1 drug-resistance reversers in H69AR cells – cell-based, doxorubicin co-treatment, pilot screen (AID 601;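 active = viability loss from added drug above about 55%, and viability with drug at most 40%, in both replicates, limit read from the data, passing the limit was not always enough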). To be noted: CellTiter-Glo, 72 h, at 10 µM; for differential viability (reversal): stronger effect = higher value.
A short description of assay [7]: yeast transport mutant growth inhibition pilot in 384-well plates, post-Golgi transport modulator project (AID 636; in the data active = inhibition above about 31%). The note with it: absorbance 615 nm, about 18 h, stronger effect = higher value.
Assay [8] can be described thus: growth suppression of yeast trafficking mutant, preliminary HTS, modulators of trafficking downstream of Golgi apparatus project, 1536-format plate, OD 615 nm (AID 637; in the data active = inhibition above about 30%). The note with it: yeast transport mutant growth, absorbance 615 nm, 18 h; stronger effect = higher value.
Where [9] appears, read: H69AR cells + 2 uM doxorubicin, measured here: viability with 2 uM doxorubicin, stronger effect = lower value.
[10] abbreviates: H69AR cells, compound alone cytotoxicity.

Molecules are shown by their SMILES. Activity calls are given as the source filed them.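 The calls were made as follows, unless noted: active = viability at or below 10% of carrier control in both of two separate runs; inconclusive = viability at or below 10% in only one of the two runs; inactive = the rest.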

As usually defined, the viability is a read-out of living cells in per cent, often relative to untreated cells. For orientation: inhibition means the change of the read-out against control, counted positive when it falls. Regarding `CCC1Oc2ccccc2N(CC(=O)Nc2ccc(OC)cc2OC)C1=O` (stereo not given), the viability was 90.5% in assay [1]; 90.5% (inactive) in assay [3]; 106% (inactive) in assay [4]; 100% (inactive) in assay [5]; 85.3% in assay [6] (setting [9]); 100% in assay [6] (setting [10]). In addition, the Her2 level in assay [2] is 95.5% (inactive). For the same compound, the differential viability (reversal) in assay [6] (H69AR cells + 2 uM doxorubicin) was 15% (inactive). For the same compound, the inhibition was -2.24% (inactive) in assay [7] and -1.09% (inactive) in assay [8].
In the case of `COc1ccccc1NC(=O)C1=C(C)Nc2nnnn2C1c1ccccc1OC` (stereo not given), the viability in assay [1] is 94%; in assay [3], 94% (inactive); in assay [4], 113% (inactive); in assay [5], 98.9% (inactive); in assay [6] (setting [9]), 88.5%; in assay [6] (setting [10]), 98.9%. Further, the Her2 level in assay [2] was 76.5% (inactive). The differential viability (reversal) in assay [6] (H69AR cells + 2 uM doxorubicin) was 10.4% (inactive). In addition, the inhibition in assay [7] is -4.16% (inactive); in assay [8] it was -1.5% (inactive).
Regarding `O=C(COc1nnnc2ccccc12)N1CCCc2ccccc21`, the viability in assay [1] was 97%; in assay [3] it was 97% (inactive); in assay [4], 98.2% (inactive); in assay [5], 98.3% (inactive); in assay [6] (setting [9]), 97.9%; in assay [6] (setting [10]) it was 98.3%. For the same compound, the Her2 level in assay [2] was 87% (inactive). Also, the differential viability (reversal) in assay [6] (H69AR cells + 2 uM doxorubicin) is 0.405% (inactive). For the same compound, the results for the inhibition in assay [7] and in assay [8] were -4.8% (inactive) and 6.07% (inactive), respectively.
Turning to `CCOc1ccc(S(=O)(=O)Nc2ccccc2C(=O)Nc2ccccc2N2CCOCC2)cc1`, the viability was 104% in assay [1]; 104% (inactive) in assay [3]; 74.5% (inactive) in assay [4]; 93.4% (inactive) in assay [5]; 90.7% in assay [6] (setting [9]); 93.4% in assay [6] (setting [10]). Besides, the Her2 level in assay [2] was 97.5% (inactive). For the same compound, the differential viability (reversal) in assay [6] (H69AR cells + 2 uM doxorubicin) is 2.71% (inactive). The figures for the inhibition in assay [7] and in assay [8] were -6.67% (inactive) and 3.06% (inactive), respectively.
`CCCc1c(O)nc(SCC(=O)NCCc2ccc(OC)c(OC)c2)[nH]c1=O`: the viability in assay [1] is 95%; in assay [3], 95% (inactive); in assay [4], 84.6% (inactive); in assay [5], 104% (inactive); in assay [6] (setting [9]) it was 104%; in assay [6] (setting [10]), 104%. The Her2 level in assay [2] was 93.5% (inactive). Further, the differential viability (reversal) in assay [6] (H69AR cells + 2 uM doxorubicin) was -0.29% (inactive). The inhibition in assay [7] was -4.53% (inactive); in assay [8], -2.26% (inactive).
In the case of `Cn1c(=O)c2c(nc(NCCCO)n2CCc2ccccc2)n(C)c1=O`, the viability in assay [1] was 94%; in assay [3], 94% (inactive); in assay [4] it was 93.7% (inactive); in assay [5], 87.1% (inactive); in assay [6] (setting [9]), 89.4%; in assay [6] (setting [10]) it was 87.1%. Further, the Her2 level in assay [2] was 138% (inactive). The differential viability (reversal) in assay [6] (H69AR cells + 2 uM doxorubicin) was -2.35% (inactive). For the same compound, the results for the inhibition in assay [7] and in assay [8] were 5.45% (inactive) and -2.83% (inactive), respectively.
For the compound `COc1ccc2nc(C)cc(N3CCOCC3)c2c1`, the viability is 128% in assay [1]; 128% (inactive) in assay [3]; 101% (inactive) in assay [4]; 93.1% (inactive) in assay [5]; 96.9% in assay [6] (setting [9]); 93.1% in assay [6] (setting [10]). Further, the Her2 level in assay [2] was 101% (inactive). Also, the differential viability (reversal) in assay [6] (H69AR cells + 2 uM doxorubicin) was -3.77% (inactive). For the same compound, the inhibition in assay [7] was -3.68% (inactive); in assay [8], 9.67% (inactive).
For `N#Cc1c2n(c(=S)n(-c3ccccn3)c1=O)CCCCC2`, the viability in assay [1] is 81.5%; in assay [3] it was 81.5% (inactive); in assay [4], 97.8% (inactive); in assay [5], 86% (inactive); in assay [6] (setting [9]), 91.1%; in assay [6] (setting [10]), 86%. The Her2 level in assay [2] was 91.5% (inactive). For the same compound, the differential viability (reversal) in assay [6] (H69AR cells + 2 uM doxorubicin) is -5.17% (inactive). In addition, the inhibition in assay [7] was 2.99% (inactive); in assay [8], -10.7% (inactive).
In the case of `Cc1cc(C(=O)OCC(=O)N2c3ccccc3CC2C)c(C)o1` (stereo not given), the viability in assay [1] is 90.5%; in assay [3] it was 90.5% (inactive); in assay [4], 101% (inactive); in assay [5], 100% (inactive); in assay [6] (setting [9]), 90.8%; in assay [6] (setting [10]), 100%. For the same compound, in assay [2], the Her2 level is 86.5% (inactive). In addition, the differential viability (reversal) in assay [6] (H69AR cells + 2 uM doxorubicin) was 9.63% (inactive). Further, the inhibition in assay [7] was -4.05% (inactive); in assay [8] it was -4.75% (inactive).
As to `O=C(NCCN1CCOCC1)c1ccc2c(c1)N(Cc1ccccc1)C(=O)CS2`, the viability in assay [1] is 89.5%; in assay [3], 89.5% (inactive); in assay [4] it was 97.8% (inactive); in assay [5], 99.4% (inactive); in assay [6] (setting [9]), 94.6%; in assay [6] (setting [10]), 99.4%. In addition, in assay [2], the Her2 level is 111% (inactive). Also, the differential viability (reversal) in assay [6] (H69AR cells + 2 uM doxorubicin) is 4.81% (inactive). The inhibition in assay [7] is 0.67% (inactive); in assay [8], -0.32% (inactive).
As for `CCCCn1c(NCCC)nc2c1c(=O)[nH]c(=O)n2C`, the viability was 96% in assay [1]; 96% (inactive) in assay [3]; 113% (inactive) in assay [4]; 93.7% (inactive) in assay [5]; 81% in assay [6] (setting [9]); 93.7% in assay [6] (setting [10]). For the same compound, in assay [2], the Her2 level is 80% (inactive). Further, in assay [6] (H69AR cells + 2 uM doxorubicin), the differential viability (reversal) was 12.8% (inactive). The values for the inhibition in assay [7] and in assay [8] were -3.51% (inactive) and -0.66% (inactive), respectively.
In the case of `O=c1[nH]c2cccnc2n1Cc1ccco1`, the viability in assay [1] is 90%; in assay [3] it was 90% (inactive); in assay [4] it was 107% (inactive); in assay [5], 97.5% (inactive); in assay [6] (setting [9]), 83.8%; in assay [6] (setting [10]) it was 97.5%. Also, the Her2 level in assay [2] was 88% (inactive). In assay [6] (H69AR cells + 2 uM doxorubicin), the differential viability (reversal) is 13.8% (inactive). Also, the inhibition in assay [7] is -4.32% (inactive); in assay [8], 0.83% (inactive).
With `COc1ccccc1-n1cnc(N)c1C(C)=O`, the viability in assay [1] was 110%; in assay [3], 110% (inactive); in assay [4] it was 105% (inactive); in assay [5], 103% (inactive); in assay [6] (setting [9]) it was 104%; in assay [6] (setting [10]) it was 103%. In assay [2], the Her2 level was 103% (inactive). Also, the differential viability (reversal) in assay [6] (H69AR cells + 2 uM doxorubicin) is -0.75% (inactive). For the same compound, the inhibition in assay [7] is -4.21% (inactive); in assay [8] it was 7.7% (inactive).
Turning to `Cc1c(C(=O)O)c(-c2ccccc2)nn1-c1ccccc1`, the viability is 103% in assay [1]; 103% (inactive) in assay [3]; 96.9% (inactive) in assay [4]; 92.1% (inactive) in assay [5]; 87.5% in assay [6] (setting [9]); 92.1% in assay [6] (setting [10]). The Her2 level in assay [2] was 104% (inactive). Besides, the differential viability (reversal) in assay [6] (H69AR cells + 2 uM doxorubicin) is 4.64% (inactive). The inhibition in assay [7] was -2.99% (inactive); in assay [8] it was -2.3% (inactive).
